Experimental data from ChEMBL document CHEMBL2429816, “Synthesis and binding affinity of new 1,4-disubstituted triazoles as potential dopamine D(3) receptor ligands” (Bioorg Med Chem Lett, 2013).
pKi: −log10 of the molar value.

Experiments:
[1] = species: Homo sapiens; test: Selectivity ratio of Ki for dopamine D2 receptor (unknown origin) to Ki for dopamine D3 receptor (unknown origin)
Method in brief: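 Radioligand competition binding at human D2 and D3 receptors. Ki was derived from displacement data using the Cheng–Prusoff equation. The selectivity value is the D2 Ki divided by the D3 Ki.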

[2] = target: Dopamine receptors; D3 & D4 (Homo sapiens) (UniProt P35462+P21917); test: Selectivity ratio of Ki for cloned human dopamine D4 receptor to Ki for cloned human dopamine D3 receptor
[3] = target: T1, D(4) dopamine receptor (Homo sapiens, UniProt P21917); test: Displacement of [3H]-spiperone from cloned human dopamine D4 receptor
T1 sequence (P21917 whole entry): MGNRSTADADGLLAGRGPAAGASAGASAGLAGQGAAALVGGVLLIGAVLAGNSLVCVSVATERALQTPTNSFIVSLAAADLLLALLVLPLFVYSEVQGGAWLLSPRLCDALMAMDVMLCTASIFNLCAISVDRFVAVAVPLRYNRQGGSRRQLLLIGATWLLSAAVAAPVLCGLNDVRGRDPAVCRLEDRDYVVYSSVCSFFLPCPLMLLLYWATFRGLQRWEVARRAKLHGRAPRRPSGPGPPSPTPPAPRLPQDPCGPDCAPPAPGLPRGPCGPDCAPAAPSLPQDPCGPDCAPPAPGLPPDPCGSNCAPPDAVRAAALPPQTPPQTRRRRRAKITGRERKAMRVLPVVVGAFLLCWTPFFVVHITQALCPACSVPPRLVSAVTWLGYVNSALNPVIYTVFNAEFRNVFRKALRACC
Method in brief: (§1)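 Competition binding at human receptor subtypes by the group's earlier procedure. Ki was calculated from displacement data by the Cheng–Prusoff equation.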

[4] = species: Homo sapiens; test: Selectivity ratio of Ki for cloned human dopamine D2 receptor to Ki for cloned human dopamine D3 receptor
[5] = target: T2, D(3) dopamine receptor (Homo sapiens, UniProt P35462); test: Displacement of [3H]-spiperone from cloned human dopamine D3 receptor; method in brief: as §1
[6] = target: D(1A) dopamine receptor (Homo sapiens) (UniProt P21728); test: Displacement of [3H]-SCH23390 from cloned human dopamine D1 receptor at 1 uM relative to control
Method in brief: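 Competition binding at the human D1 receptor. Compounds with little affinity are reported as percent inhibition at the highest concentration tested.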

[7] = target: D(2) dopamine receptor (Homo sapiens, UniProt P14416); test: Displacement of [3H]-spiperone from cloned human dopamine D2 receptor; method in brief: as §1
[8] = target: D(3) dopamine receptor (Rattus norvegicus, UniProt P19020); test: Displacement of [3H]spiperone from rat dopamine D3 receptor expressed in sf9 cells after 60 mins
[9] = target: Dopamine receptor D2 and D3 (Rattus norvegicus) (UniProt P19020+P61169); test: Selectivity ratio of Ki for rat dopamine D2 receptor to Ki for rat dopamine D3 receptor
[10] = target: T2, D(3) dopamine receptor; test: Antagonist activity at human dopamine D3 receptor assessed as [35S]GTPgammaS binding preincubated for 15 mins followed by [35S]GTPgammaS addition measured after 40 mins; type: functional

Chain of Dopamine receptors; D3 & D4 (Homo sapiens) (P35462 whole entry, looked up, one chain of several): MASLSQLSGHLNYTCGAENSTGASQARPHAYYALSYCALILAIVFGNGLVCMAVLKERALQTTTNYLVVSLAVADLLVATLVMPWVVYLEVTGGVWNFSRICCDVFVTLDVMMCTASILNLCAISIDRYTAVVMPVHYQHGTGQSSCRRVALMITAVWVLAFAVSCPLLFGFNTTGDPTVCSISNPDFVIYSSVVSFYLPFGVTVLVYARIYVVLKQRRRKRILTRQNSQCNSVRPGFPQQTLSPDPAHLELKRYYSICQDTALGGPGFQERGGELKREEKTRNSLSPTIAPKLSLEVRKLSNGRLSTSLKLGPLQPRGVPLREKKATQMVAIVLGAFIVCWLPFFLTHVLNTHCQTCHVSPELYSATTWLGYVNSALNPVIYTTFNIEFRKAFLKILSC
Chain of D(1A) dopamine receptor (Homo sapiens) (P21728 whole entry): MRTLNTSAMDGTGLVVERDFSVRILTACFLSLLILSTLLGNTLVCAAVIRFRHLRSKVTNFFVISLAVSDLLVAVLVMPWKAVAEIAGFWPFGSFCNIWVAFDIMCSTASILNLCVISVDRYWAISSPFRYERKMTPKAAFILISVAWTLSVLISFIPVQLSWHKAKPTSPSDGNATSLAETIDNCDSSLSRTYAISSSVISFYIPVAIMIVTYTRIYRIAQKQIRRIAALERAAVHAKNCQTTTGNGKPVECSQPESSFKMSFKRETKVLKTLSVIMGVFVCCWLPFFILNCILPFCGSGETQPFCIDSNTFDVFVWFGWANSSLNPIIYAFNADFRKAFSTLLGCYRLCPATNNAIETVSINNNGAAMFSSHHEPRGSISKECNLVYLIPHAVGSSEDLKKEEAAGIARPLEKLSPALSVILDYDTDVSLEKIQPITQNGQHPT
Chain of D(2) dopamine receptor (P14416 whole entry): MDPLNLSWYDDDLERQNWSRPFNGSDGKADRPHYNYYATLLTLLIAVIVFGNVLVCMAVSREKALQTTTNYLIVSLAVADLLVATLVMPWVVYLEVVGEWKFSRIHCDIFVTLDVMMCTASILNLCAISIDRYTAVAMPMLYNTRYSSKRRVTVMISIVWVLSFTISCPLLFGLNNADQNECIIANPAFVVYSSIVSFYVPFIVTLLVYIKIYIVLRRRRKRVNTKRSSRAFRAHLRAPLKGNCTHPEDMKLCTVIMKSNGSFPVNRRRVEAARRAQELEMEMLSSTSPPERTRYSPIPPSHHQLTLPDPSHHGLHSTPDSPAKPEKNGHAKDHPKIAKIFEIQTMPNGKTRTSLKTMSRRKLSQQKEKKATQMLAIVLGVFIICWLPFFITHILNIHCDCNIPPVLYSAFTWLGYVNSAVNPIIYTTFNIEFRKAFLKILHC
T2 sequence (P35462 whole entry): as the sequence (P35462 whole entry, looked up, one chain of several) above
Chain of D(3) dopamine receptor (Rattus norvegicus, UniProt P19020) (P19020 whole entry): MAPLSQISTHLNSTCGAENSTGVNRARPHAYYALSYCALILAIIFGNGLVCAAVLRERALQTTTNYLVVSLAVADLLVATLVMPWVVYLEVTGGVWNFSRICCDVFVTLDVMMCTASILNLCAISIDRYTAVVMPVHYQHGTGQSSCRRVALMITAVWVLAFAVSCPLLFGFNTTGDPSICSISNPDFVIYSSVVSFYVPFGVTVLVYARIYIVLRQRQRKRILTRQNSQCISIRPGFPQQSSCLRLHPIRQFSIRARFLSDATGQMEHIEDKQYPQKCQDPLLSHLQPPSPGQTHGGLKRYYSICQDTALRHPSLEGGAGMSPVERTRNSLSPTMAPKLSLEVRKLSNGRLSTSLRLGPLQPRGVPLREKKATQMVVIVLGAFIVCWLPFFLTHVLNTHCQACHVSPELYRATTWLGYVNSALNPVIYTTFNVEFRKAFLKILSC
Chain of Dopamine receptor D2 and D3 (Rattus norvegicus) (P19020 whole entry, looked up): as the sequence (P19020 whole entry) above
Chain of Dopamine receptor D2 and D3 (Rattus norvegicus) (P61169 whole entry, looked up): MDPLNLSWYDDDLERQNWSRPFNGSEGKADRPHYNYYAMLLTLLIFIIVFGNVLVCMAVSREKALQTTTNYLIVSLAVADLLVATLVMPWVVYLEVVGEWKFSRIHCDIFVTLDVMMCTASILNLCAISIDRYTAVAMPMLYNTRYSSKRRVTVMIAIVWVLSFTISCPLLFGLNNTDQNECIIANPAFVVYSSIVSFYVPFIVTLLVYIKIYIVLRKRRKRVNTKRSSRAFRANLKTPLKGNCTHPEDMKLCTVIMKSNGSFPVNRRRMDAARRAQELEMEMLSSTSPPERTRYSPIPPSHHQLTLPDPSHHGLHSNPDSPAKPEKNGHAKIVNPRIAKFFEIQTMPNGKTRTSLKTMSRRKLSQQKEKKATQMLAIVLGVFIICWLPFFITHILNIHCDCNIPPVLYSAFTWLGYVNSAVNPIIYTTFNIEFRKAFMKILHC

| Ratio Ki [2] | pKi [3] | Ratio Ki [4] | pKi [5] | inhibition [6] [%] | pKi [7] | pKi [8] | Ratio Ki [9] | Kb [10] [nM] | Compound | Ratio Ki [1] |
| --- | --- | --- | --- | --- | --- | --- | --- | --- | --- | --- |
| 14.3 | 5.72 | 1.4 | 6.88 | 40.9 | 6.74 |  |  |  | COc1ccccc1N1CCN(CCCCn2cc(-c3cccnc3)nn2)CC1 |  |
| 197 | 6.27 | 73.6 | 8.57 | 38.4 | 6.70 |  |  | 1.4 | COc1ccccc1N1CCN(CCCCn2cc(-c3ccc(N)cc3)nn2)CC1 |  |
| 7.9 | 6.19 | 2.8 | 7.09 | 39.4 | 6.64 |  |  |  | COc1ccccc1N1CCN(CCCCn2cc(-c3ccccc3)nn2)CC1 |  |
| 3.5 | 6.41 | 2 | 6.96 | 44.3 | 6.64 |  |  |  | COc1ccccc1N1CCN(CCCCn2cc(-c3ccc(Br)cc3)nn2)CC1 |  |

Continued, compound first:

| Compound | Ratio Ki [2] | pKi [3] | Ratio Ki [4] | pKi [5] | inhibition [6] [%] | pKi [7] | pKi [8] | Ratio Ki [9] | Kb [10] [nM] | Ratio Ki [1] |
| --- | --- | --- | --- | --- | --- | --- | --- | --- | --- | --- |
| CCCN[C@H]1CCc2nc(N)sc2C1 [PRAMIPEXOLE] |  |  |  |  |  |  |  |  |  | 72 |
| NC(=O)c1cccc(N2CCN(CCCCNC(=O)c3ccc(Br)cc3)CC2)c1 |  |  |  |  |  |  | 8.80 | 1800 |  |  |
| COc1ccc(-c2cn(CCCCN3CCN(c4ccccc4OC)CC3)nn2)cc1 | 9.8 | 6.40 | 5.3 | 7.40 | 44.3 | 6.67 |  |  |  |  |
| COc1ccccc1N1CCN(CCCCn2cc(-c3ccc(-c4cnco4)cc3)nn2)CC1 | 3.2 | 6.37 | 1 | 6.87 | 50 | 6.86 |  |  |  |  |
